Assay outcomes (PubChem)
p-CIP stab down: compounds decreasing mouse p/CIP protein stability; AID 1984; decrease of EGFP signal, % at 10 µM; 290,000 compounds, 0.01% hits; Q05BA5; F442A p/CIP-EGFP cells, EGFP fluorescence, 16 h;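 active = EGFP signal decrease of at least 30% at 10 µM or well 3 SD below plate mean, unless failing retest; inactive = the rest, including hits failing retest or dose response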
FID counter: fluorescent intercalator displacement, NS3 helicase counter-screen | AID 1845 | 290,000 compounds, 0.17% hits | inhibition, % at 7.9 µM | DNA fluorescent intercalator displacement, fluorescence; in the data active = inhibition above about 37%;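 also: higher means more ethidium bromide displaced from hairpin DNA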
HCV core dimer: blocks dimerization of HCV core protein | TR-FRET GST/Flag-core106 dimerization, 1536-well | inhibition, % at 5 µM | 300,000 compounds, 0.33% hits | AID 1899;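 active = inhibition above the mean of all tested compounds plus 3 SD, set per screening campaign, cut at about 45% in these data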
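Assay system: GST-tagged and Flag-tagged HCV core protein residues 1-106 / Times: compound-protein-antibody incubation 4 h at 22.5 °C / Signal: time-resolved FRET, ex 340 nm, em 617 and 671 nm / Evaluation: % inhibition based on acceptor/donor emission ratio / Benchmarks: wells lacking GST-core106 and wells with excess unlabelled core106 / Repeats: singlicate, one well per compound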
NS3 helicase inh: inhibitors of Hepatitis C virus NS3 helicase; 290,000 compounds, 0.56% hits; AID 1800; NS3 helicase DNA unwinding, Cy5 molecular beacon fluorescence; inhibition, % at 10.9 µM;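 active = inhibition above the mean of all tested compounds plus 3 SD, set per campaign, cut at about 35% in these data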
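System: NS3 helicase fragment of HCV / Schedule: 1 h at 25 °C / Control set: DMSO alone as 0% and 110 µM thioflavine S as 100% / Reagent: Cy5/quencher beacon DNA duplex and ATP to start / Technique: Cy5 fluorescence / Replication: singlicate / Evaluation: % inhibition of end-to-start signal ratio versus controls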
GPR7 antagonist: human neuropeptides B/W receptor 1 antagonism | P48145 | GPR7-expressing cells, fluorescence antagonist assay | inhibition, % at 4.4 µM | 290,000 compounds, 1.1% hits; in the data active = inhibition above about 16%, passing the limit was not always enough;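 also: cells stimulated with the agonist NPW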
Target sequence (P48145 whole entry, looked up): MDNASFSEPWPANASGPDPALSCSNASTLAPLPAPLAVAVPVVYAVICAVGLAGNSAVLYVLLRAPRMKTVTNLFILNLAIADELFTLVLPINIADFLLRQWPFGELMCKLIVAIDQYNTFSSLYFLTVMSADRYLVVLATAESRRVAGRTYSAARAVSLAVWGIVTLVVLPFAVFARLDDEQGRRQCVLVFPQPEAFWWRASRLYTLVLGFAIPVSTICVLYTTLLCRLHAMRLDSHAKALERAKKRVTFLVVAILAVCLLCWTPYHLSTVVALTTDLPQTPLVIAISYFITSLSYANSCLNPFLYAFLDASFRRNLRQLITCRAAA
Hits are given with their value; – = inactive; · = not tested or not shown. Sampled rows, rich in hits. Any-hit rate of the full collection: about 1.9%.

SMILES	p-CIP stab down	FID counter	HCV core dimer	NS3 helicase inh	GPR7 antagonist
Cc1cc(-c2csc(NC(=O)c3ccc(=O)n(C)n3)n2)c(C)n1CC1CCCO1 (configuration not stated)	–	–	52.9	–	–
CCC1CCCCN1S(=O)(=O)c1ccc(NC(=O)c2ccncc2)cc1 (configuration not stated)	–	–	–	–	–
CCOC(=O)Cn1c(=O)oc2cc(S(=O)(=O)NC3CCCc4ccccc43)ccc21 (configuration not stated)	–	–	–	–	27.8
CC(C)Cn1c(N)c(C(=O)COC(=O)c2ccccc2F)c(=O)n(C)c1=O	–	–	–	–	17
O=C(O)C1Nc2c(C(F)(F)F)ccc(Cl)c2C2C=CCC12 (configuration not stated)	–	–	–	–	–
Cc1ccc(-c2nc3ccccc3s2)cc1S(=O)(=O)N1CCOCC1	–	–	–	–	–
CC(C)n1c(-c2ccccc2)nc(=S)c2c1CCCC2	–	–	–	–	–
Cc1cc(C)n2c(Nc3ccc4c(c3)OCCO4)c(-c3ccco3)nc2n1	–	–	·	60.4	–
O=C(CN1c2cccc3cccc(c23)S1(=O)=O)Nc1ccc(S(=O)(=O)N2CCOCC2)cc1	–	–	56	–	–
Cc1ccc(S(=O)(=O)N2CCOCC2)cc1C(=O)NC(=S)N1CC(C)OC(C)C1 (configuration not stated)	–	–	–	–	–
COc1ccc(/C=C/C(=O)c2cc(F)ccc2OC(=O)c2ccccc2)cc1OC	·	–	–	–	–
O=c1[nH]c(C(Cl)(Cl)Cl)nc2ccc3ccccc3c12	–	–	–	–	–
CN(c1ccc(OCC(=O)Nc2nc(-c3ccccc3)cs2)cc1)S(=O)(=O)c1ccc(F)cc1	–	–	–	–	21
O=S(=O)(c1ccc(NC(=S)N/N=C/c2c3ccccc3cc3ccccc23)cc1)N1CCOCC1	–	–	56	–	–
COc1ccc(C(C(=O)NC2CCCC2)N(C(=O)c2snc(-c3ccc(F)cc3)c2N)c2ccc(OC)cc2)cc1 (configuration not stated)	–	–	48.3	–	–
Cc1ccc(C)c(S(=O)(=O)N2CCCOC2CNC(=O)C(=O)NC2CC2)c1 (configuration not stated)	–	–	–	–	–
N#Cc1cc([N+](=O)[O-])ccc1N1CCCC1	–	–	–	–	–
CCOC(=O)C1(CC2CCCCO2)CCN(Cc2cc3ccccc3[nH]2)CC1 (configuration not stated)	–	–	–	–	96
Cc1ccc(NC(=O)c2c3c(nc4ccccc24)CCC3)cc1S(=O)(=O)N(C)C	–	–	65.5	–	–
O=C1C(=O)N(c2nccs2)C(c2ccccc2F)/C1=C(\O)c1ccc2c(c1)OCCO2 (configuration not stated)	–	–	–	–	–
Cc1cc([N+](=O)[O-])cc(C)c1OCC(=O)N/N=C/c1ccc(OC(=O)c2ccccc2Br)cc1	–	–	–	–	–
O=C(Nc1ccc(Cc2ccncc2)cc1)c1cccc([N+](=O)[O-])c1	–	–	–	–	–
CNC1(C(N)=O)CCNCC1	38.8	–	–	–	–
O=C1CC(N2CCN(c3nc4ccccc4s3)CC2)C(=O)N1Cc1cccs1 (configuration not stated)	–	–	–	–	20
COc1cc2ncnc(NCCCN3CCOCC3)c2cc1OC	–	76	–	–	–
SMILES	p-CIP stab down	FID counter	HCV core dimer	NS3 helicase inh	GPR7 antagonist
COc1ccc(C(=O)/C=C/c2cc(C(=O)O)cc3c2OCOC3)c(O)c1	–	–	–	–	–
O=C(c1ccc2oc(CCCc3ccccc3)nc2c1)N1CCCC1	–	–	–	–	–
CCc1cccc(C)c1NC(=O)CC1Oc2ccc(C)cc2NC1=O (configuration not stated)	–	–	–	–	–
CCCCOc1ccc(C(=O)N2CCN(CC(=O)Nc3ccc(C)cc3)CC2)cc1OC	–	–	–	–	–
COc1ccccc1/C=C(/CC(=O)NCc1ccc(F)cc1)c1nc2ccccc2s1	–	–	66.7	–	–
CCOc1ccc2nc(NCCNC(=S)NCCCN(C)C)c(C#N)cc2c1	–	41.7	–	–	–
O=C(NNS(=O)(=O)c1ccc(F)cc1)c1cc2ccccc2cc1O	–	–	–	–	–
